Measured values: ChEMBL document CHEMBL1153433, “Design and synthesis of 2-amino-4-methylpyridine analogues as inhibitors for inducible nitric oxide synthase and in vivo evaluation of [18F]6-(2-fluoropropyl)-4-methyl-pyridin-2-amine as a potential PET tracer for inducible nitric oxide synthase” (J Med Chem, 2009)

Experiments:
Lung [1] = test: Biodistribution in LPS treated C57BL/6N mouse lung at 50 uCi/110 uL, iv administered 6 hrs […] LPS challenge measured after 2 hrs post drug dose; format: ADME, organism-based; conditions: in vivo
Method in brief: (§1)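 Male C57BL/6N mice, 6-8 weeks; LPS (E. coli O127:B8) in PBS, 10 mg/kg i.v., given 6 h before tracer. HPLC-purified [18F]tracer ~50 μCi in 10% ethanol/saline i.v. via tail vein. Killed at 5 min, 30 min, 1 h or 2 h; tissues weighed and gamma-counted against diluted injectate standards. Reported as %ID/g, mean ± SD, n = 4.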

[2] = Metabolic stability in Sprague-Dawley rat whole blood at 400 uCi after 1 hr; format: ADME, tissue-based; conditions: read-out: Stability
Method in brief: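 Heparinized whole blood (5 mL) from a mature male Sprague-Dawley rat incubated with ~400 μCi [18F]tracer at 37 °C for 5 min to 2 h. Aliquots lysed with 3 volumes of ethanol and centrifuged; supernatant and pellet gamma-counted. Supernatant species analysed by silica TLC (ethyl acetate), identified by co-elution with non-radioactive standard.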

[3] = Metabolic stability in Sprague-Dawley rat plasma assessed as parent compound remaining at 400 uCi, iv after 30 mins by HPLC; format: ADME, organism-based; conditions: read-out: Stability
Method in brief: (§2)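 Anesthetized male Sprague-Dawley rat given 400 μCi [18F]tracer in 10% ethanol/saline i.v. via tail vein. Blood drawn by cardiac puncture at 5 and 30 min. Plasma separated by centrifugation, treated with 3 equivalents of acetonitrile and centrifuged; supernatant filtered and analysed by HPLC. Samples kept on ice.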

[4] = Metabolic stability in Sprague-Dawley rat plasma assessed as parent compound remaining at 400 uCi, iv after 5 mins by HPLC; format: ADME, organism-based; conditions: read-out: Stability; method in brief: as §2
Blood [5] = test: Biodistribution in LPS treated C57BL/6N mouse blood at 50 uCi/110 uL, iv administered 6 hrs […] LPS challenge measured after 1 hr post drug dose; format: ADME, organism-based; conditions: in vivo
Method in brief: (§3)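 Male C57BL/6N mice aged 6-8 weeks received E. coli O127:B8 LPS in PBS, 10 mg/kg i.v., 6 h before tracer. Tracer ~50 μCi in 10% ethanol/saline, i.v. tail vein. Sacrifice was at 5 min, 30 min, 1 h or 2 h post-injection. Organs were weighed and gamma-counted with injectate standards. Data are %ID/g, mean ± SD, n = 4.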

Blood [6] = test: Biodistribution in C57BL/6N mouse blood at 50 uCi/110 uL, iv after 2 hrs; format: ADME, organism-based; conditions: in vivo
Method in brief: (§4)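 Untreated (control) male C57BL/6N mice aged 6-8 weeks. HPLC-purified tracer, ~50 μCi in 10% ethanol/saline, given i.v. via the tail vein. Mice were sacrificed at 5 min, 30 min, 1 h and 2 h post-injection. Tissues were removed, weighed and gamma-counted against diluted injectate standards. Data are %ID/g, mean ± SD, n = 4.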

Lung [7] = test: Biodistribution in LPS treated C57BL/6N mouse lung at 50 uCi/110 uL, iv administered 6 hrs […] LPS challenge measured after 5 mins post drug dose; format: ADME, organism-based; conditions: in vivo; method in brief: as §1
Lung [8] = test: Biodistribution in C57BL/6N mouse lung at 50 uCi/110 uL, iv after 5 mins; format: ADME, organism-based; conditions: in vivo; method in brief: as §4
Lung [9] = test: Biodistribution in LPS treated C57BL/6N mouse lung at 50 uCi/110 uL, iv administered 6 hrs […] LPS challenge measured after 30 mins post drug dose; format: ADME, organism-based; conditions: in vivo, 0.5 h; method in brief: as §1
Lung [10] = test: Biodistribution in LPS treated C57BL/6N mouse lung at 50 uCi/110 uL, iv administered 6 hrs […] LPS challenge measured after 1 hr post drug dose; format: ADME, organism-based; conditions: in vivo; method in brief: as §1
Lung [11] = test: Biodistribution in C57BL/6N mouse lung at 50 uCi/110 uL, iv after 2 hrs; format: ADME, organism-based; conditions: in vivo; method in brief: as §4
Liver [12] = test: Biodistribution in C57BL/6N mouse liver at 50 uCi/110 uL, iv after 5 mins; format: ADME, organism-based; conditions: in vivo; method in brief: as §4
Liver [13] = test: Biodistribution in LPS treated C57BL/6N mouse liver at 50 uCi/110 uL, iv administered 6 hrs […] LPS challenge measured after 30 mins post drug dose; format: ADME, organism-based; conditions: in vivo, 0.5 h; method in brief: as §1
Bone [14] = test: Biodistribution in LPS treated C57BL/6N mouse bone at 50 uCi/110 uL, iv administered 6 hrs […] LPS challenge measured after 2 hrs post drug dose; format: ADME, organism-based, Bone element; conditions: in vivo; method in brief: as §3
Liver [15] = test: Biodistribution in LPS treated C57BL/6N mouse liver at 50 uCi/110 uL, iv administered 6 hrs […] LPS challenge measured after 1 hr post drug dose; format: ADME, organism-based; conditions: in vivo; method in brief: as §1
Kidney [16] = test: Biodistribution in C57BL/6N mouse kidney at 50 uCi/110 uL, iv after 30 mins; format: ADME, organism-based; conditions: in vivo, 0.5 h; method in brief: as §4
Kidney [17] = test: Biodistribution in LPS treated C57BL/6N mouse kidney at 50 uCi/110 uL, iv administered 6 hrs […] LPS challenge measured after 1 hr post drug dose; format: ADME, organism-based; conditions: in vivo; method in brief: as §3
Kidney [18] = test: Biodistribution in C57BL/6N mouse kidney at 50 uCi/110 uL, iv after 2 hrs; format: ADME, organism-based; conditions: in vivo; method in brief: as §4
Muscle tissue [19] = test: Biodistribution in C57BL/6N mouse muscle at 50 uCi/110 uL, iv after 5 mins; format: ADME, organism-based; conditions: in vivo; method in brief: as §4
Blood [20] = test: Biodistribution in C57BL/6N mouse blood at 50 uCi/110 uL, iv after 5 mins; format: ADME, organism-based; conditions: in vivo; method in brief: as §4
Blood [21] = test: Biodistribution in LPS treated C57BL/6N mouse blood at 50 uCi/110 uL, iv administered 6 hrs […] LPS challenge measured after 30 mins post drug dose; format: ADME, organism-based; conditions: in vivo, 0.5 h; method in brief: as §3
Blood [22] = test: Biodistribution in C57BL/6N mouse blood at 50 uCi/110 uL, iv after 30 mins; format: ADME, organism-based; conditions: in vivo, 0.5 h; method in brief: as §4
Mus musculus = test: Biodistribution in LPS treated C57BL/6N mouse at 5 uCi, iv co-administered with nonselective NOS inhibitor 2-amino-4-methylpyridine measured after 1 hr; format: ADME, organism-based; conditions: in vivo
Muscle tissue [23] = test: Biodistribution in C57BL/6N mouse muscle at 50 uCi/110 uL, iv after 30 mins; format: ADME, organism-based; conditions: in vivo, 0.5 h; method in brief: as §4
Muscle tissue [24] = test: Biodistribution in C57BL/6N mouse muscle at 50 uCi/110 uL, iv after 1 hr; format: ADME, organism-based; conditions: in vivo; method in brief: as §4
Heart [25] = test: Biodistribution in C57BL/6N mouse heart at 50 uCi/110 uL, iv after 5 mins; format: ADME, organism-based; conditions: in vivo; method in brief: as §4
Heart [26] = test: Biodistribution in C57BL/6N mouse heart at 50 uCi/110 uL, iv after 30 mins; format: ADME, organism-based; conditions: in vivo, 0.5 h; method in brief: as §4
Heart [27] = test: Biodistribution in LPS treated C57BL/6N mouse heart at 50 uCi/110 uL, iv administered 6 hrs […] LPS challenge measured after 2 hrs post drug dose; format: ADME, organism-based; conditions: in vivo; method in brief: as §3
Brain [28] = test: Biodistribution in LPS treated C57BL/6N mouse brain at 50 uCi/110 uL, iv administered 6 hrs […] LPS challenge measured after 5 mins post drug dose; format: ADME, organism-based; conditions: in vivo; method in brief: as §3
Brain [29] = test: Biodistribution in C57BL/6N mouse brain at 50 uCi/110 uL, iv after 30 mins; format: ADME, organism-based; conditions: in vivo, 0.5 h; method in brief: as §4
Brain [30] = test: Biodistribution in C57BL/6N mouse brain at 50 uCi/110 uL, iv after 2 hrs; format: ADME, organism-based; conditions: in vivo; method in brief: as §4
Bone [31] = test: Biodistribution in C57BL/6N mouse bone at 50 uCi/110 uL, iv after 5 mins; format: ADME, organism-based, Bone element; conditions: in vivo; method in brief: as §4
Bone [32] = test: Biodistribution in LPS treated C57BL/6N mouse bone at 50 uCi/110 uL, iv administered 6 hrs […] LPS challenge measured after 30 mins post drug dose; format: ADME, organism-based, Bone element; conditions: in vivo, 0.5 h; method in brief: as §3
Bone [33] = test: Biodistribution in C57BL/6N mouse bone at 50 uCi/110 uL, iv after 1 hr; format: ADME, organism-based, Bone element; conditions: in vivo; method in brief: as §4

- Drug uptake (Lung [1]): 0.18 % ID/g
- remaining at 1 h, 400 uCi [2]: 80%
- remaining at 0.5 h [3]: 20.2%
- remaining at 5 min [4]: 40.3%
- Drug uptake (Blood [5]): 0.86 % ID/g
- Drug uptake (Blood [6]): 0.27 % ID/g
- Drug uptake (Lung [7]): 4.32 % ID/g
- Drug uptake (Lung [8]): 3.33 % ID/g
- Drug uptake (Lung [9]): 1.84 % ID/g
- Drug uptake (Lung [10]): 0.73 % ID/g
- Drug uptake (Lung [11]): 0.15 % ID/g
- Drug uptake (Liver [12]): 33.2 % ID/g
- Drug uptake (Liver [13]): 7.06 % ID/g
- Drug uptake (Bone [14]): 3.77 % ID/g
- Drug uptake (Liver [15]): 2.63 % ID/g
- Drug uptake (Kidney [16]): 7.3 % ID/g
- Drug uptake (Kidney [17]): 3.95 % ID/g
- Drug uptake (Kidney [18]): 0.8 % ID/g
- Drug uptake (Muscle tissue [19]): 1.25 % ID/g
- Drug uptake (Blood [20]): 2.37 % ID/g
- Drug uptake (Blood [21]): 2.09 % ID/g
- Drug uptake (Blood [22]): 1.22 % ID/g
- Activity (Mus musculus): Not Active
- Drug uptake (Muscle tissue [23]): 0.71 % ID/g
- Drug uptake (Muscle tissue [24]): 0.27 % ID/g
- Drug uptake (Heart [25]): 1.5 % ID/g
- Drug uptake (Heart [26]): 0.6 % ID/g
- Drug uptake (Heart [27]): 0.12 % ID/g
- Drug uptake (Brain [28]): 1.81 % ID/g
- Drug uptake (Brain [29]): 0.28 % ID/g
- Drug uptake (Brain [30]): 0.07 % ID/g
- Drug uptake (Bone [31]): 1.52 % ID/g
- Drug uptake (Bone [32]): 3.7 % ID/g
- Drug uptake (Bone [33]): 2.57 % ID/g
Structure (SMILES): Cc1cc(N)nc(CC(C)[18F])c1 (centres undefined)
